Data reported in ChEMBL document CHEMBL1143616, “Potent and selective Aurora inhibitors identified by the expansion of a novel scaffold for protein kinase inhibition” (J Med Chem, 2005).

What was measured:
[1] = test system: HCT-116; assay: Antiproliferation activity against human colon cancer cell line (HCT116); format: functional, cell-based
How it was run: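 HCT-116 cells seeded at 5000 cells/cm² in F12 with 10% FCS, 2 mM L-glutamine and penicillin/streptomycin, 37 °C, 5% CO₂. Next day, dilutions from a 10 mM DMSO stock were added to duplicate wells. After 72 h, cells were trypsinized and counted on a Multisizer 3 counter. Counts were expressed as % of untreated control wells, and IC50 was taken from a sigmoidal fit.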

[2] = molecular target: T1, Aurora kinase A (Homo sapiens, UniProt O14965); assay: Inhibition of Aurora kinase A
T1 sequence (O14965 whole entry): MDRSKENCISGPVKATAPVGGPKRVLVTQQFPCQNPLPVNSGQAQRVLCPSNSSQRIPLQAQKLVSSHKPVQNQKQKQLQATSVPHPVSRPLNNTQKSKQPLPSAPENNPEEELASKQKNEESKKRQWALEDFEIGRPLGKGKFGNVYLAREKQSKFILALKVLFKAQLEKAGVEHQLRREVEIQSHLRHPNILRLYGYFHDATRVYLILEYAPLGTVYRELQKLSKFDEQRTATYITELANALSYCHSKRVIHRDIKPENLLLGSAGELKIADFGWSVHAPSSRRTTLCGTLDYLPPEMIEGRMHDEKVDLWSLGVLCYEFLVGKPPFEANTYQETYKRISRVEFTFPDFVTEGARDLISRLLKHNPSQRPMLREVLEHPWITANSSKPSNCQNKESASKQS
How it was run: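 GST-fused Aurora-A was made in insect cells and purified by GST affinity and gel filtration. Compounds were tested as 3-fold dilutions from 10 to 0.0005 µM. Reactions were stopped with EDTA and excess ATP, and substrate phosphorylation was read by streptavidin SPA bead counting.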

[3] = test system: A2780; assay: cells; conditions: Homo sapiens
[4] = test system: HL-60; assay: Antiproliferation activity against human HL-60 cell line
[5] = molecular target: T2, Aurora kinase C (Homo sapiens, UniProt Q9UQB9); assay: Inhibition of Aurora kinase C
T2 sequence (Q9UQB9 whole entry): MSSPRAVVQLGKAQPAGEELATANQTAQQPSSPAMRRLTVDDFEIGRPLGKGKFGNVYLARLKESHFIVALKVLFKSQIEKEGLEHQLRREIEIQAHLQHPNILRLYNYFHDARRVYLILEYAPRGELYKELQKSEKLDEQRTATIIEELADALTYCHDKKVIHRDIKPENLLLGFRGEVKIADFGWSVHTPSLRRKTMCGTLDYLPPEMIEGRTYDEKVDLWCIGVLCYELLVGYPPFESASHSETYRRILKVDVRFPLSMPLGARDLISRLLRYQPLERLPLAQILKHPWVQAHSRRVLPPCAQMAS

[6] = test system: HeLa; assay: Antiproliferation activity against HeLa cell line; conditions: Homo sapiens
[7] = molecular target: T3, Aurora kinase B (Homo sapiens, UniProt Q96GD4); assay: Inhibition of Aurora kinase B
[8] = molecular target: T2, Aurora kinase C; assay: Inhibitory activity against Aurora kinase C
[9] = molecular target: T3, Aurora kinase B; assay: Inhibitory activity against Aurora kinase B
[10] = test system: HT-29; assay: Antiproliferation activity against HT-29 cell line (HT-29); conditions: Homo sapiens

T3 sequence (Q96GD4 whole entry): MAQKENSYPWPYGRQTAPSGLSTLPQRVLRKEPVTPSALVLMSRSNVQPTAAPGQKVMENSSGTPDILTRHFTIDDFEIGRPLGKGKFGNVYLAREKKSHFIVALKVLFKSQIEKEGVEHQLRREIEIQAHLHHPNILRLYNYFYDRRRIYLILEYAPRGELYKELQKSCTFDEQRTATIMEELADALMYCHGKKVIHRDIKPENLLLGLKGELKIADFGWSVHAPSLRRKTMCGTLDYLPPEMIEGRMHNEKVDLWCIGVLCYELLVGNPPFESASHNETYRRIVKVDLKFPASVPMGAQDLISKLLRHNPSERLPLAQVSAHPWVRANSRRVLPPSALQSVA

Row | SMILES | IC50 [1] [nM] | IC50 [2] [nM] | other results
1 | CCc1cccc(CC)c1NC(=O)N1Cc2n[nH]c(NC(=O)c3ccc(C(C)(C)C)cc3)c2C1 | 2200 | 100 | –
2 | CC(C)(C)c1ccc(C(=O)Nc2n[nH]c3c2CN(C(=O)c2ccco2)C3)cc1 | 2100 | 41 | –
3 | CC(C)(C)c1ccc(C(=O)Nc2n[nH]c3c2CN(C(=O)Cc2ccccc2)C3)cc1 | 3000 | 130 | –
4 | CC(C)(C)c1ccc(C(=O)Nc2[nH]nc3c2CN(C(=O)Cc2ccsc2)C3)cc1 | 2000 | 5 | –

Compounds with a lower IC50 [1], results first:

Row | IC50 [1] [nM] | IC50 [2] [nM] | SMILES | other results
5 | 570 | 65 | CN1CCN(c2ccc(C(=O)Nc3[nH]nc4c3CN(C(=O)Cc3ccsc3)C4)cc2)CC1 | –
6 | 900 | 160 | CN1CCN(c2ccc(C(=O)Nc3n[nH]c4c3CN(C(=O)c3ccco3)C4)cc2)CC1 | –
7 | 45 | – | CCc1cccc(CC)c1NC(=O)N1Cc2n[nH]c(NC(=O)c3ccc(N4CCN(C)CC4)cc3)c2C1 [PHA-680632] | IC50 [3]: 110 nM; IC50 [4]: 130 nM; IC50 [5]: 120 nM; IC50 [6]: 410 nM; IC50 [7]: 135 nM; IC50 [8]: 120 nM; IC50 [9]: 135 nM; IC50 [10]: 80 nM
